Here are results for five compounds from ChEMBL document CHEMBL1777739, “Design, synthesis, and biological activity of novel Magmas inhibitors” (Bioorg Med Chem Lett, 2011).

The source made the active and inactive calls. The calls are words filed in the database; no cut-off is given here.

Data set [1] concerns Saccharomyces cerevisiae. Kind of data set: Inhibition of TIM16-mediated Saccharomyces cerevisiae J47D proliferation in log phase at 10 uM measured for every 30 mins. In short, it runs like this: (§1)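 Log-phase S. cerevisiae J47D plated at 1.5 × 10⁴ cells/well in YEPD. Compounds in DMSO added across 0–1 mM, triplicate wells, 1% final DMSO. Cultured at 30 °C with OD600 read every 30 min. n = 3; each experiment done at least twice independently.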

For data set [2], the system named is Saccharomyces cerevisiae. Kind of data set: Inhibition of TIM16-mediated Saccharomyces cerevisiae J47D proliferation in log phase at 1 mM measured for every 30 mins. The procedure, abridged: as §1
For data set [3], the system named is Saccharomyces cerevisiae. The data set can be described thus: Inhibition of TIM16-mediated Saccharomyces cerevisiae J47D proliferation in log phase at 1 uM measured for every 30 mins. The procedure, abridged:
as §1

Data set [4] concerns Saccharomyces cerevisiae. The data set can be described thus: Inhibition of TIM16-mediated Saccharomyces cerevisiae J47D proliferation in log phase at 100 uM measured for every 30 mins. The procedure, abridged:
as §1

In data set [5] the test system is T1, Saccharomyces cerevisiae [A104S].
T1 sequence (whole entry): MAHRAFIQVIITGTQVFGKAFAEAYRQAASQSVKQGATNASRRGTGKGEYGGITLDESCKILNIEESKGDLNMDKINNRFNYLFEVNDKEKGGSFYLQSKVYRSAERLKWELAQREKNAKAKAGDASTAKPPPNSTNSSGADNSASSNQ
Kind of data set: Inhibition of Saccharomyces cerevisiae TIM16 A104S mutant-mediated proliferation up to 60 mins. The procedure, abridged:
(§2)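 Yeast whose wild-type TIM16 plasmid was lost on FOA selection, carrying plasmid-borne Tim16 N84T or A104S mutants, cultured in YEPD at 30 °C. Compound added at graded concentrations in DMSO (1% final), triplicate wells. OD600 read every 30 min; compared with the wild-type plasmid strain.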

Data set [6] in a line: Binding affinity to Saccharomyces cerevisiae Magmas by fluorometric titration. The procedure, abridged:
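Intrinsic Trp/Tyr fluorescence of yeast Magmas (3 µM, unit as printed) in 50 mM Bis–Tris pH 7.1, 25 °C. Excitation 295 nm, emission read at 365 nm. Ligand titrated from 0 to […] using freshly made stock. Dilution kept ≤10% and corrected for. Kd obtained by fitting intensity versus total ligand concentration to a single-site binding equation.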

Data set [7] relates to Saccharomyces cerevisiae. The data set can be described thus: Inhibition of Saccharomyces cerevisiae TIM16 N84T mutant-mediated proliferation up to 60 mins. In short, it runs like this:
as §2

The nature of data set [8]: Solubility of the compound at 1 mM. In kind it is physicochemical. To be noted: 1000 µM.

Turning to `Brc1ccc2c(c1)C=CC(c1ccccc1)O2` (stereo not drawn), the inhibition entry in the data set on Saccharomyces cerevisiae [1], in the data set on Saccharomyces cerevisiae [2] and in the data set with Saccharomyces cerevisiae [4] was “Active” throughout. Besides, in the data set on Saccharomyces cerevisiae [3], the inhibition entry is “inactive”.

On to `O=[N+]([O-])c1ccc2c(c1)C=CC(c1ccccc1)O2` (stereo not drawn), for which the inhibition result with Saccharomyces cerevisiae [1], in the data set with Saccharomyces cerevisiae [2], in the data set with Saccharomyces cerevisiae [3] and with Saccharomyces cerevisiae [4] was “inactive” each time.

For `CCC1=C(C)/C(=C/c2ccc(C(=O)NC(=N)N)cc2)CCC1(C)C`, the inhibition result (in the data set with Saccharomyces cerevisiae [1]; in the data set with Saccharomyces cerevisiae [2]; in data set [5]; with Saccharomyces cerevisiae [4]) was “Active” in each case. Besides, the inhibition result with Saccharomyces cerevisiae [3] and in the data set with Saccharomyces cerevisiae [7] was “inactive” each time. The same compound yielded a Kd in data set [6] of 33.5 µM.

For the compound `Clc1ccc2c(c1)C=CC(c1ccccc1)O2` (stereo not drawn), the inhibition entry in the data set on Saccharomyces cerevisiae [1] and in the data set with Saccharomyces cerevisiae [3] was “inactive” in each case. For the same compound, in the data set on Saccharomyces cerevisiae [4], the inhibition result is “Active”. In addition, the solubility result in data set [8] is “Insoluble”.

In the case of `CCCCCCCCC1C=Cc2cc([N+](=O)[O-])ccc2O1` (stereo not drawn), the inhibition result in the data set on Saccharomyces cerevisiae [1] and in the data set with Saccharomyces cerevisiae [3] was “inactive” in each case. Besides, the inhibition entry in the data set on Saccharomyces cerevisiae [4] was “Active”. The solubility entry in data set [8] is “Insoluble”.

What is called Kd is the equilibrium constant for the complex coming apart. The low end stands for a tighter complex, the high end for a looser complex.
